Experimental data published in ChEMBL document CHEMBL2417474, “Synthesis, antiproliferative and anti-inflammatory activities of some novel 6-aryl-2-(p-(methanesulfonyl)phenyl)-4,5-dihydropyridazi-3(2H)-ones” (Eur J Med Chem, 2013).

Key:
[1] = tested on: SK-MEL-5; test: Growth inhibition of human SK-MEL-5 cells after 48 hrs by sulforhodamine B assay; type: functional; conditions: SK-MEL-5, 48 h
Summary of the method: (§1)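 NCI 60-cell-line panel. Cells were grown in medium with 5% fetal calf serum and 2 mM L-glutamine, then preincubated 24 h in plates. Compounds were added from DMSO at five 10-fold concentrations from 100 to 0.01 µM and left on cells continuously for 48 h. Cell growth was read by sulforhodamine B protein stain. GI50 is the concentration that halves net protein increase relative to control cells.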

[2] = tested on: MDA-MB-468; test: Growth inhibition of human MDA-MB-468 cells assessed as cell growth at 10 uM after 48 hrs by sulforhodamine B assay; type: functional; conditions: MDA-MB-468, 48 h, read-out: Activity
[3] = tested on: RXF 393; test: Growth inhibition of human RXF393 cells after 48 hrs by sulforhodamine B assay; type: functional; conditions: RXF 393, 48 h; summary of the method: as §1
[4] = tested on: SF-268; test: Growth inhibition of human SF268 cells assessed as cell growth at 10 uM after 48 hrs by sulforhodamine B assay; type: functional; conditions: SF-268, 48 h, read-out: Activity
[5] = tested on: ACHN; test: Growth inhibition of human ACHN cells after 48 hrs by sulforhodamine B assay; type: functional
Summary of the method: (§2)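 NCI 60-cell-line panel grown in RPMI-type medium with 5% fetal calf serum and 2 mM L-glutamine. Cells preincubated 24 h, then exposed continuously for 48 h to compound in DMSO at 10^-4 to 10^-8 M (five 10-fold levels). Growth read by SRB protein stain. GI50 is the concentration giving a 50% reduction in net protein increase relative to control cells.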

[6] = tested on: Rattus norvegicus; test: Antiinflammatory activity in Wistar rat assessed as inhibition of carrageenan-induced paw edema at 0.05 mmol/kg, po administered 30 mins prior challenge measured after 3 hrs; type: functional
Summary of the method: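 Wistar rats of either sex, 150–175 g, fasted 16 h, 6 per group. Dosed orally at 0.05 mmol/kg, suspended in 1% CMC in water (10 ml/kg). 30 min later, 0.1 ml of 1% carrageenan in saline injected subplantar into the left hind paw. Paw volume read by plethysmometer at 0, 3 and 5 h. % inhibition = (1 − Vt/Vc) × 100 against the vehicle group.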

[7] = tested on: Malme-3M; test: Growth inhibition of human MALME-3M cells assessed as cell growth at 10 uM after 48 hrs by sulforhodamine B assay; type: functional; conditions: read-out: Activity
[8] = tested on: OVCAR-4; test: Growth inhibition of human OVCAR4 cells assessed as cell growth at 10 uM after 48 hrs by sulforhodamine B assay; type: functional; conditions: OVCAR-4, 48 h, read-out: Activity
[9] = tested on: DU-145; test: Growth inhibition of human DU145 cells assessed as cell growth at 10 uM after 48 hrs by sulforhodamine B assay; type: functional; conditions: DU-145, 48 h, read-out: Activity
[10] = tested on: CCRF-CEM; test: Growth inhibition of human CCRF-CEM cells after 48 hrs by sulforhodamine B assay; type: functional, cell-based; summary of the method: as §2
[11] = tested on: MDA-MB-435; test: Growth inhibition of human MDA-MB-435 cells assessed as cell growth at 10 uM after 48 hrs by sulforhodamine B assay; type: functional; conditions: MDA-MB-435, 48 h, read-out: Activity
[12] = tested on: SR; test: Growth inhibition of human SR cells after 48 hrs by sulforhodamine B assay; type: functional; summary of the method: as §1
[13] = tested on: SK-OV-3; test: Growth inhibition of human SKOV3 cells after 48 hrs by sulforhodamine B assay; type: functional; conditions: SK-OV-3, 48 h; summary of the method: as §1
[14] = tested on: UACC-62; test: Growth inhibition of human UACC62 cells assessed as cell growth at 10 uM after 48 hrs by sulforhodamine B assay; type: functional; conditions: UACC-62, 48 h, read-out: Activity
Summary of the method: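 Single-dose NCI screen. Tumor lines were cultured in medium with 5% fetal calf serum and 2 mM L-glutamine, preincubated 24 h, then given compound in DMSO. After 48 h continuous exposure, cell growth was estimated by sulforhodamine B protein assay.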

[15] = tested on: IGROV-1; test: Growth inhibition of human IGROV1 cells assessed as cell growth at 10 uM after 48 hrs by sulforhodamine B assay; type: functional; conditions: IGROV-1, 48 h, read-out: Activity
[16] = tested on: MDA-MB-435; test: Growth inhibition of human MDA-MB-435 cells after 48 hrs by sulforhodamine B assay; type: functional; conditions: MDA-MB-435, 48 h; summary of the method: as §1
[17] = tested on: IGROV-1; test: Growth inhibition of human IGROV1 cells after 48 hrs by sulforhodamine B assay; type: functional; conditions: IGROV-1, 48 h; summary of the method: as §2
[18] = tested on: KM12; test: Growth inhibition of human KM12 cells after 48 hrs by sulforhodamine B assay; type: functional; conditions: KM12, 48 h; summary of the method: as §2
[19] = tested on: UO-31; test: Growth inhibition of human UO31 cells after 48 hrs by sulforhodamine B assay; type: functional; conditions: UO-31, 48 h
Summary of the method: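 NCI 60-line panel. Cells were grown in medium with 5% fetal calf serum and 2 mM L-glutamine and preincubated 24 h in plates. Compound in DMSO was added at 10^-4 to 10^-8 M (five 10-fold levels), with continuous exposure for 48 h. Growth was read by SRB protein staining. GI50 is the concentration giving 50% reduction in net protein increase versus control cells.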

[20] = tested on: MCF7; test: Growth inhibition of human MCF7 cells after 48 hrs by sulforhodamine B assay; type: functional; conditions: MCF7, 48 h; summary of the method: as §2
[21] = tested on: MDA-MB-468; test: Growth inhibition of human MDA-MB-468 cells after 48 hrs by sulforhodamine B assay; type: functional; conditions: MDA-MB-468, 48 h; summary of the method: as §1
[22] = tested on: MOLT-4; test: Growth inhibition of human MOLT4 cells after 48 hrs by sulforhodamine B assay; type: functional; conditions: MOLT-4, 48 h; summary of the method: as §1
[23] = tested on: K562; test: Growth inhibition of human K562 cells after 48 hrs by sulforhodamine B assay; type: functional; conditions: K562, 48 h; for CC50: read-out: LC50 (the source's name); summary of the method: as §2
[24] = tested on: PC-3; test: Growth inhibition of human PC3 cells after 48 hrs by sulforhodamine B assay; type: functional; conditions: PC-3, 48 h; summary of the method: as §1
[25] = tested on: SK-MEL-28; test: Growth inhibition of human SK-MEL-28 cells assessed as cell growth at 10 uM after 48 hrs by sulforhodamine B assay; type: functional; conditions: SK-MEL-28, 48 h, read-out: Activity
[26] = tested on: OVCAR-4; test: Growth inhibition of human OVCAR4 cells after 48 hrs by sulforhodamine B assay; type: functional; conditions: OVCAR-4, 48 h; summary of the method: as §1
[27] = Growth inhibition of human Hs 578T cells assessed as cell growth at 10 uM after 48 hrs by sulforhodamine B assay; type: functional; conditions: read-out: Activity
[28] = Growth inhibition of human HCC2998 cells assessed as cell growth at 10 uM after 48 hrs by sulforhodamine B assay; type: functional; conditions: HCC 2998, 48 h, read-out: Activity

Cc1ccc(C2=NN(c3ccc(S(C)(=O)=O)cc3)C(=O)CC2)cc1
GI50 [1]: 0.41 µM
LC50 [1]: > 100 µM
TGI [1]: > 100 µM
growth at 10 µM [2]: 23.9%
GI50 [3]: 0.63 µM
LC50 (50% lethal concentration) [3]: > 100 µM
TGI [3]: 6.8 µM
growth at 10 µM [4]: 55.2%
GI50 [5]: 4.02 µM
LC50 (concentration killing 50% of starting cells) [5]: > 100 µM
TGI [5]: > 100 µM
inhibition in vivo at 50 µmol/kg [6]: 46.7%
growth at 10 µM [7]: 45.5%
growth at 10 µM [8]: 60.8%
growth at 10 µM [9]: 6.77%
GI50 [10]: 1.16 µM
IC50 [10]: > 100 µM
TGI [10]: > 100 µM
growth at 10 µM [11]: -61.2%
GI50 [12]: 0.29 µM
LC50 [12]: > 100 µM
TGI [12]: > 100 µM
GI50 [13]: 1.15 µM
LC50 [13]: > 100 µM
TGI [13]: 20.7 µM
growth at 10 µM [14]: 42.9%
growth at 10 µM [15]: 59.2%
GI50 [16]: 0.12 µM
LC50 (concentration killing 50% of starting cells) [16]: > 100 µM
TGI [16]: 0.39 µM
GI50 [17]: 0.83 µM
LC50 [17]: > 100 µM
TGI [17]: > 100 µM
GI50 [18]: 0.44 µM
LC50 [18]: > 100 µM
TGI [18]: > 100 µM
GI50 [19]: 4.72 µM
LC50 (concentration killing 50% of cells) [19]: > 100 µM
TGI [19]: > 100 µM
GI50 [20]: 1.38 µM
LC50 (concentration killing 50% of cells) [20]: > 100 µM
TGI [20]: > 100 µM
GI50 [21]: 1.23 µM
LC50 (concentration killing 50% of cells) [21]: > 100 µM
TGI [21]: 4.86 µM
GI50 [22]: 0.86 µM
LC50 [22]: > 100 µM
TGI [22]: > 100 µM
GI50 [23]: 0.37 µM
TGI [23]: > 100 µM
CC50 [23]: > 100 µM
GI50 [24]: 1.43 µM
LC50 [24]: > 100 µM
TGI [24]: > 100 µM
growth at 10 µM [25]: 51.4%
GI50 [26]: > 100 µM
LC50 [26]: > 100 µM
TGI [26]: > 100 µM
growth at 10 µM [27]: -1.17%
growth at 10 µM [28]: 47.2%

CCc1ccc(C2=NN(c3ccc(S(C)(=O)=O)cc3)C(=O)CC2)cc1
GI50 [1]: 1.48 µM
LC50 [1]: 35.7 µM
TGI [1]: 11.2 µM
growth at 10 µM [2]: 50.7%
GI50 [3]: 2.04 µM
LC50 (50% lethal concentration) [3]: > 100 µM
TGI [3]: 19.8 µM
growth at 10 µM [4]: 42.8%
GI50 [5]: 8.59 µM
LC50 (concentration killing 50% of starting cells) [5]: > 100 µM
TGI [5]: > 100 µM
inhibition in vivo at 50 µmol/kg [6]: 46.7%
growth at 10 µM [7]: 38.8%
growth at 10 µM [8]: 76.2%
growth at 10 µM [9]: 21.4%
GI50 [10]: 2.31 µM
TGI [10]: > 100 µM
CC50 ([10]; read-out: LC50 (the source's name)): > 100 µM
growth at 10 µM [11]: -24.3%
GI50 [12]: 5.65 µM
LC50 [12]: > 100 µM
TGI [12]: 40.3 µM
GI50 [13]: 2.44 µM
LC50 [13]: > 100 µM
TGI [13]: 19.6 µM
growth at 10 µM [14]: 38%
growth at 10 µM [15]: 37.4%
GI50 [16]: 0.22 µM
LC50 (concentration killing 50% of starting cells) [16]: > 100 µM
TGI [16]: 0.74 µM
GI50 [17]: 1.48 µM
LC50 [17]: > 100 µM
TGI [17]: 55.2 µM
GI50 [18]: 0.93 µM
LC50 [18]: > 100 µM
TGI [18]: > 100 µM
GI50 [19]: 5.23 µM
LC50 (concentration killing 50% of cells) [19]: > 100 µM
TGI [19]: > 100 µM
GI50 [20]: 3.13 µM
LC50 (concentration killing 50% of cells) [20]: > 100 µM
TGI [20]: > 100 µM
GI50 [21]: 3.75 µM
LC50 (concentration killing 50% of cells) [21]: > 100 µM
TGI [21]: 31.2 µM
GI50 [22]: 3.52 µM
LC50 [22]: > 100 µM
TGI [22]: 6.75 µM
GI50 [23]: 0.42 µM
TGI [23]: > 100 µM
CC50 [23]: > 100 µM
GI50 [24]: 2.76 µM
LC50 [24]: > 100 µM
TGI [24]: > 100 µM
growth at 10 µM [25]: 50.7%
GI50 [26]: 0.01 µM
LC50 [26]: > 100 µM
TGI [26]: > 100 µM
growth at 10 µM [27]: -0.67%
growth at 10 µM [28]: 46.6%

O=c1[nH]cc(F)c(=O)[nH]1 [FLUOROURACIL]
GI50 [1]: 0.46 µM
GI50 [3]: 2.61 µM
GI50 [5]: 0.29 µM
GI50 [10]: 9.79 µM
GI50 [12]: 0.02 µM
GI50 [13]: 21.8 µM
GI50 [16]: 0.07 µM
GI50 [17]: 1.22 µM
GI50 [18]: 0.21 µM
GI50 [19]: 1.42 µM
GI50 [20]: 0.07 µM
GI50 [22]: 0.35 µM
GI50 [23]: 3.58 µM
GI50 [24]: 2.36 µM
GI50 [26]: 4.43 µM
